In the library only some 1.2% were active in any assay of this set; here they are far more common.
HNF4A DNA FP: change in binding of human HNF4 alpha to DNA. P41235. HNF4a-FITC DNA binding, fluorescence polarization, 1 h. activity change, % at 10 µM. 0.3% of 360,000 active; in the data active = activity change above about 30%, passing the limit was not always enough
CSN deneddyl inh: inhibitors of human CSN-mediated cullin deneddylation; Q92905; Purified CSN, SCF-Nedd8-OG deneddylation, fluorescence polarization; inhibition, % at 12.5 µM; 0.38% of 360,000 active;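 active = pattern-corrected inhibition above about 35%, with an unprinted fluorescence ratio check between 0.5 and 1.5, limit read from the data, passing the limit was not always enough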;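 note: 0% = enzyme with substrate and 100% = substrate without enzyme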
Target sequence (Q92905 whole entry, looked up, one chain of several): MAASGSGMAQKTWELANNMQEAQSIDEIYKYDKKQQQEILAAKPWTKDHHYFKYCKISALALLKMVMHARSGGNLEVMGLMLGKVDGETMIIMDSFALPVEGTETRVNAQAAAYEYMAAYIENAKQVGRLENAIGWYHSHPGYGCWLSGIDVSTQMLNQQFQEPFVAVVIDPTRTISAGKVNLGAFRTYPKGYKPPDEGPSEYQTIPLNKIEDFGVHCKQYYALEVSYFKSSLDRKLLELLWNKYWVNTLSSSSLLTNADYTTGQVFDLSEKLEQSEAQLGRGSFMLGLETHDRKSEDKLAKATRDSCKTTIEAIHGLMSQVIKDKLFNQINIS
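Assay system: purified human Csn5 enzyme expressed in HEK293T cells; measure: % inhibition; also added: SCFSkp2-Nedd8OG substrate at 10 nM final; technique: fluorescence polarization; times: reaction 90 min, room temperature; medium: Tris buffer pH 7.5, NaCl, DTT, Tween-20, trehalose, ovalbumin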
Rtt109 Vps75: inhibitors of Candida albicans Rtt109/Vps75 histone acetyltransferase; 0.16% of 330,000 active; AID 540336; Q5AAJ8; inhibition, % at 34.9 µM; purified Rtt109/Vps75, ThioGlo CoA-SH fluorescence, 4 h;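 active = inhibition of at least 50% in every replicate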
TPT1 inhibitor: inhibitors of Candida albicans tRNA 2'-phosphotransferase TPT1; recombinant caTPT1, FP RNA substrate dephosphorylation; inhibition, % at 5 µM; 0.81% of 300,000 active; AID 1962;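 active = inhibition above the mean of all tested compounds plus 3 SD, set per screening campaign, cut at about 24% in these data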;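 note: plate controls were DMSO alone for no effect and ferristatin control at 100 nM for full effect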
CSN5 deneddyl: validation of inhibitors of human CSN-mediated cullin deneddylation. shares compounds with CSN deneddyl inh. Csn5 deneddylation of SCF-Nedd8OG, fluorescence polarization, 90 min. inhibition, % at 16.6 µM. 62% of 540 active. AID 720654; in the data active = inhibition above about 50%;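 note: 0% = DMSO with enzyme and 100% = no enzyme wells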
MMP2 cntr CSN: counter-screen for CSN deneddylation inhibitors: human MMP-2 inhibition | inhibition, % at 16.6 µM | shares compounds with CSN deneddyl inh | AID 720655 | 33% of 540 active | recombinant MMP-2, FRET substrate fluorescence, 60 min;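 active = corrected plate-normalized z-score of 5 or more, or -5 or less, or inhibition of 15% or more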;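 note: plate controls were DMSO wells with enzyme for no effect and buffer wells lacking MMP-2 for full effect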
Thrombin counter: thrombin (bovine) inhibition, counter-screen for CSN hits; AID 720656; shares compounds with CSN deneddyl inh; bovine thrombin cleavage of Ub4-pepOG, fluorescence polarization; 49% of 540 active; inhibition, % at 16.6 µM;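 active = inhibition at or above a set limit, with a fluorescence interference ratio between 0.5 and a set maximum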
Active calls of the source: *; / = no result shown; + = active, no number.

SMILES	HNF4A DNA FP	CSN deneddyl inh	Rtt109 Vps75	TPT1 inhibitor	CSN5 deneddyl	MMP2 cntr CSN	Thrombin counter
COc1cccc(/C=N/NC(=O)CSc2ccccc2C)c1O	-2	100*	0	0	112*	10	1
O=C(CSc1n[nH]c(=O)[nH]c1=O)Nc1ccc2c(c1)C(=O)c1ccccc1C2=O	-68	48*	8	-8	/	69*	-9
O=C(O)COc1ccc(/C=C2\SC(=Nc3ccccc3)N(c3ccccc3)C2=O)cc1	1	0	-9	-2	/	/	/
CCCCCCCCCCCCCCCC(O)C(N)CO (centres undefined)	47*	53*	11	-2	-18	1	0
COCCCn1c(=O)/c(=C\c2ccc(OC(F)F)c(OC)c2)s/c1=C(/C#N)C(N)=O	51*	68	-38	8	/	/	/
COc1cc(/C=N/N2C(=O)CSC2=S)cc(Br)c1O	76*	118*	14	/	-52	24*	88*
Cc1nnn(-c2nonc2N)c1C(=O)N/N=C/c1ccccc1O	4	44*	-5	0	-17	23*	-9
CC[n+]1ccccc1/C=C/c1ccc(N(C)C)cc1	50*	38*	19	/	65*	-73*	46*
CC(OC(=O)c1ccc([N+](=O)[O-])o1)C(=O)Nc1nc(-c2ccc(F)c(F)c2)cs1 (centres undefined)	1	6	-7	/	/	/	/
Cc1cccc(OCC(O)Cn2c(N3CCCCC3)nc3c2c(=O)n(C)c(=O)n3C)c1 (centres undefined)	5	0	3	0	/	/	/
Cn1c(=O)n(C)c2cc(/C=C(/C#N)C(=O)NCc3ccco3)ccc21	-3	-3	-4	1	/	/	/
O=C(NCc1cccc(C(F)(F)F)c1)c1cccc2c1C(=O)c1ccc(N3CCC(Cc4ccccc4)CC3)cc1S2(=O)=O	-19	-1	1	/	/	/	/
O=C(COc1ccc(Cl)cc1Cl)Nc1ccc(C(=O)Nc2ccccc2C(=O)O)cc1	-5	52*	17	-1	75*	20*	6
COc1ccc(C(=O)NC(CCSC)C(=O)N2CCCCCC2)cc1 (centres undefined)	2	0	2	-2	/	/	/
Cc1c(CCC(=O)O)c(=O)oc2c(C)c3occ(-c4ccc(Br)cc4)c3cc12	-2	39*	7	/	26	30*	-5
O=C1NC(=Nc2ccc(O)cc2)S/C1=C\C=C\c1ccco1	-1	48*	0	6	92*	7	-10
CCCS(=O)(=O)NC(=O)C1(C)CCN(C(=O)c2ccc(F)c(Cl)c2)C1 (centres undefined)	1	-1	/	/	/	/	/
Cc1ccc(C=NNc2ccc([N+](=O)[O-])cn2)cc1	-3	-2	-9	/	/	/	/
COc1ccc(C=NNc2ccc([N+](=O)[O-])cc2S(=O)(=O)Nc2ccccc2C(=O)O)cc1OC	12	7	-2	/	/	/	/
C[C@H](CO)N1C[C@H](C)[C@@H](CN(C)C(=O)Nc2ccc(C(F)(F)F)cc2)Oc2c(NC(=O)CCC(F)(F)F)cccc2C1=O	-3	1	3	/	/	/	/
O=C(Nc1nc(-c2ccco2)c(-c2ccco2)s1)c1ccc(F)cc1F	1	45*	6	/	103*	1	13
CC(C)c1nnc(NC(=O)C2CCN(C(=O)Nc3ccc(Cl)cc3)CC2)s1	2	0	-5	-1	/	/	/
CCCc1ccc(O)c(N=Cc2cc(Br)cc(OCC)c2O)c1	11	38*	12	6	89*	-5	46*
COc1cc(N(C)C)ccc1C=c1c2ccccc2n2c1cc(-c1ccccc1)[n+]2C	176	71*	-1	/	-15	73*	57*
COc1ccc(OC)c(N2C(=O)[C@@H]3C(c4ccccc4Cl)=NO[C@@H]3C2=O)c1	-36	40*	-5	7	69*	12	7
SMILES	HNF4A DNA FP	CSN deneddyl inh	Rtt109 Vps75	TPT1 inhibitor	CSN5 deneddyl	MMP2 cntr CSN	Thrombin counter
Cc1ccc(C)c(S(=O)(=O)Nc2ccc3oc(C)c(C(=O)O)c3c2)c1	-31	40*	4	-2	53	12	7
Cc1cc(C)c2nc(N3C(=O)C(O)=C(C(=O)c4ccco4)C3c3ccco3)sc2c1 (centres undefined)	-15	35*	-17	5	/	10	-6
Cc1ccc(S(=O)c2ccc([N+](=O)[O-])c3nonc23)cc1 (centres undefined)	10	42*	/	/	83*	-50*	2
COc1ccccc1NC(=O)NNC(=O)CCN1CCOCC1	2	1	-3	-3	/	/	/
CC(=O)NC(CC(=O)N(Cc1ccccc1)c1cccc(C)c1)c1ccccc1 (centres undefined)	-7	-3	12	0	/	/	/
COCCn1c(C)cc(/C=C(\C#N)C(=O)OCC(=O)N(C)c2c(N)n(Cc3ccccc3)c(=O)[nH]c2=O)c1C	2	-2	1	3	/	/	/
CCOc1cc(C2C(C#N)=C(N)Oc3cc(N)ccc32)ccc1O (centres undefined)	8	7	-5	7	/	/	/
CC1CCC(NC(=O)COC(=O)CNC(=O)c2ccc3ccccc3c2)CC1 (centres undefined)	-2	-5	12	/	/	/	/
CN(C)c1ccc2cc(S(=O)(=O)O)cc(O)c2c1	-18	35*	4	/	75*	4	1
Nc1cccc2cc(S(=O)(=O)O)ccc12	-27	37*	1	/	67*	10	-11
C=CCn1c(O)c(N=Nc2ccccc2O)c2ccccc21	84*	47*	1	/	+	-6	33*
N#CC(C#N)=C(N)/C(C#N)=C/c1cc(O)c(O)c(O)c1	28	122*	17	22	11	9	57*
NC(Cc1ccc(Cl)cc1)c1csc(Nc2ccc(C(=O)NCCCO)cn2)n1 (centres undefined)	0	0	/	/	/	/	/
C[C@@H]1CCC(=O)N(CC[C@H](Oc2ccccc2)c2ccccc2)CC1	2	-2	-6	-2	/	/	/
Cn1c(O)c(/C=C2\C=Nc3ccccc32)sc1=Nc1ccc(C(=O)O)cc1	-5	4	-3	1	/	/	/
Cc1ccc(-c2csc(NC(=O)/C=C/c3ccco3)c2C(=O)O)cc1	-3	42*	-2	1	67*	8	0
COC(=O)c1ccccc1NC(=O)CNc1ccc(F)c(S(=O)(=O)N2CCOCC2)c1	2	-5	16	/	/	/	/
O=C(NCc1cc(C(F)(F)F)ccc1Cl)c1cccc2c1C(=O)c1ccc(N3CCC(N4CCCCC4)CC3)cc1S2(=O)=O	140*	82*	/	/	-38	-18	46*
NC1=NC(=O)/C(=C\c2ccco2)S1	-21	36*	-8	-2	70*	17*	-6
O=C1/C(=C/c2ccc(O)c(O)c2)SC(=S)N1Nc1ccccc1	28	54*	36	/	47	18*	54*

Screens from PubChem BioAssay.
